Measurements from different studies.
Lines come from different studies, so protocols differ.
INSR: Insulin receptor (INSR, Homo sapiens, UniProt P06213)
INSR phosphorylated: Insulin receptor, phosphorylated (INSR, Homo sapiens, UniProt P06213)

O=C(NS(=O)(=O)c1ccc(NCC2CCOCC2)c([N+](=O)[O-])c1)c1ccc(N2CCN(Cc3ccc(C(F)(F)F)cc3-c3ccc(Cl)cc3)CC2)cc1Oc1cnc2[nH]ccc2c1
remaining binding (INSR; cell-free assay, competition with immobilised ligand; 1 µM): 89%

CN(c1ncccc1CNc1nc(Nc2ccc3c(c2)CC(=O)N3)ncc1C(F)(F)F)S(C)(=O)=O
inhibition (INSR; enzyme activity, inhibitor; 1 µM): 57.2%

CCC(=N\O)/C(C)=C/c1ccc(F)cc1
remaining binding (INSR; cell-free assay, competition with immobilised ligand; 1 µM): 100%

Cc1ccc(Nc2nccc(N(C)c3ccc4c(C)n(C)nc4c3)n2)cc1S(N)(=O)=O
inhibition (INSR; enzyme activity, inhibitor; 10 µM): 27%

CNCc1ccc(-c2cc(-c3nc(-c4ccc(S(=O)(=O)C(C)C)cc4)cnc3N)on2)cc1
inhibition (INSR; enzyme activity, inhibitor; 0.4 µM): 0%

CC(C)(O)c1cncc(-c2nc3ccc(F)cc3n2C2CC2)c1
remaining binding (INSR; cell-free assay, competition with immobilised ligand; 1 µM): 100%

CNc1cccc2cc(C(=O)Nc3ccc(C(=O)O)cc3)c(=O)[nH]c12
inhibition (INSR; enzyme activity, inhibitor; 10 µM): 5.2%

C[C@H](NC(=O)c1cnc2n1[C@](C)(Cc1ccc(C#N)cc1)C(=O)N2c1cc(Cl)c(F)c(Cl)c1)C(=O)NC1(c2ccccn2)CC1
remaining binding (INSR; cell-free assay, competition with immobilised ligand; 1 µM): 100%

CN1CC(Oc2cnc(C#N)cc2-c2ccn3nc(NC(=O)C4CC4)cc3c2)C1
inhibition (INSR phosphorylated; enzyme activity, inhibitor; 1 µM): 1%

O=C(NC[C@@H]1[C@H]2CN(C(=O)OCc3cc(C(F)(F)F)cc(C(F)(F)F)c3)C[C@@H]12)c1ccc2[nH]nnc2c1
remaining binding (INSR; cell-free assay, competition with immobilised ligand; 1 µM): 83%

CN(C)C1CCN(CC#Cc2nn(C3CCCC3)c3nc(NCc4ccccc4)ncc23)C1 (stereo not drawn)
inhibition (INSR; enzyme activity, inhibitor, FRET; 1 µM): 8%

COc1cc2c(Nc3ccc(Br)cc3F)ncnc2cc1OCC1CCN(C)CC1
remaining signal (INSR; cell-free assay; 0.5 µM): 102%

CSc1nc(C)c(-c2ccnc(Nc3ccc(N4CCOCC4)cc3)c2)[nH]1
inhibition (INSR; cell-free assay, inhibitor; 10 µM): -1.8%

O=C(NCc1ncc(C(F)(F)F)cc1Cl)c1ccc2c(c1)C1(CCS(=O)(=O)CC1)[C@@H](C1CC1)N2S(=O)(=O)c1ccc(F)cc1
remaining binding (INSR; cell-free assay, competition with immobilised ligand; 1 µM): 100%

CC/C(=N\NC(=O)NCc1cccc(O)c1)c1ccc(O)c(C)c1O
inhibition (INSR; enzyme activity, inhibitor; 0.1 µM): 0.1%

COc1cc2ncnc(Nc3ccc(Oc4ccccc4)cc3C)c2cc1OC
inhibition (INSR; enzyme activity, inhibitor; 1 µM): -1%

CC(C)c1ccc(NC(=O)c2cccs2)c(-c2nc3ccccc3[nH]c2=O)c1
activity vs control (INSR; enzyme activity, inhibitor; 1 µM): 91%

Cc1ccc(C(=O)Nc2ccc(CN3CCN(C)CC3)c(C(F)(F)F)c2)cc1C#Cc1cnc2cccnn12
remaining signal (INSR; cell-free assay; 23.5 nM): 85%

Cc1ccc(C(=O)NCc2ccsc2)cc1C#Cc1cn(C(C)C)c2ncnc(N)c12
activity vs control (INSR phosphorylated; enzyme activity, inhibitor; 1 µM): 95%

C[C@@H]1CCN(C(=O)CC#N)C[C@@H]1N(C)c1ncnc2[nH]ccc12
remaining signal (INSR; cell-free assay; 0.5 µM): 101%

Cc1ccc(NC(=O)c2ccc(C)c(C(F)(F)F)c2)cc1C#Cc1nn(C2CCC(O)CC2)c2ncnc(N)c12 (stereo not drawn)
remaining signal (INSR; cell-free assay; 10 µM): 97%

O=C(CSc1nc2nccnc2c(=O)n1CCc1ccccc1)Nc1nccs1
inhibition (INSR; enzyme activity, inhibitor; 10 µM): 5%

FC(F)(F)c1ccc2c(c1)nc(-c1cccnc1)n2C1CC1
remaining binding (INSR; cell-free assay, competition with immobilised ligand; 1 µM): 100%

Cc1cc(NC(=O)c2cccc3cc(-c4cccc5[nH]nc(N)c45)ccc23)ccc1F
activity vs control (INSR phosphorylated; enzyme activity, inhibitor; 0.1 µM): 91%
